Laboratory results published in ChEMBL document CHEMBL4330180, “Identification of Portimine B, a New Cell Permeable Spiroimine That Induces Apoptosis in Oral Squamous Cell Carcinoma” (ACS Med Chem Lett, 2019).
The source made the active and inactive calls. No cut-off for these calls is given here.

Columns and labels:
[1] = Permeability of the compound at 100 uM after 6 hrs by PAMPA; type: ADME
UMSCC23 [2] = test: Induction of apoptosis in human UMSCC23 cells assessed as increase in GADD45alpha mRNA expression at antiproliferative IC50 over 36 hrs by RT-qPCR analysis; type: functional, cell-based
In short: (§1)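 OCSCC cultures treated at the IC50 from the ATP proliferation assay. cDNA libraries were made from the treated cells and analysed for apoptotic transcripts by Taqman RT-qPCR. Three independent experiments were run, each in triplicate, with error bars given as SEM.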

HN12 [3] = test: (§2) Antiproliferative activity against human HN12 cells after 48 hrs by ATP-based Cell Titer-Glo assay; type: functional
In short: (§3)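 OCSCC cells cultured with increasing concentrations of purified compound (98% by UPLC-PDA). Read-out was ATP-based luminescent proliferation. Exposure is given as 48 h in the figure legend and 36 h in the text. IC50 values were taken from the dose-response curves. Error bars are SD.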

[4] = as §2; type: functional; conditions: HN12, 48 h; in short: as §3
HN12 [5] = test: Induction of apoptosis in human HN12 cells assessed as increase in NOXA mRNA expression at antiproliferative IC50 over 36 hrs by RT-qPCR analysis; type: functional, cell-based; in short: as §1
UMSCC23 [6] = test: Induction of apoptosis in human UMSCC23 cells assessed as increase in DR5 mRNA expression at antiproliferative IC50 over 36 hrs by RT-qPCR analysis; type: functional, cell-based; in short: as §1
HN12 [7] = test: Induction of apoptosis in human HN12 cells assessed as genomic DNA laddering after 48 hrs by agarose gel electrophoresis method; type: functional, cell-based
In short: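 HN12 cells treated for 48 h at the proliferation-assay IC50 and at a semilog dose above and below it. Genomic DNA was resolved electrophoretically and scored for laddering.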

UMSCC23 [8] = test: Antiproliferative activity against human UMSCC23 cells after 48 hrs by ATP-based Cell Titer-Glo assay; type: functional; conditions: for IC50: UMSCC23, 48 h; in short: as §3
UMSCC23 [9] = test: Induction of apoptosis in human UMSCC23 cells assessed as increase in NOXA mRNA expression at antiproliferative IC50 over 36 hrs by RT-qPCR analysis; type: functional, cell-based; in short: as §1
HN12 [10] = test: Induction of apoptosis in human HN12 cells assessed as increase in DR5 mRNA expression at antiproliferative IC50 over 36 hrs by RT-qPCR analysis; type: functional, cell-based; in short: as §1
HN12 [11] = test: Induction of apoptosis in human HN12 cells assessed as increase in GADD45alpha mRNA expression at antiproliferative IC50 over 36 hrs by RT-qPCR analysis; type: functional, cell-based; in short: as §1
HN12 [12] = test: Induction of apoptosis in human HN12 cells assessed as increase in Bcl2 mRNA expression at antiproliferative IC50 over 36 hrs by RT-qPCR analysis; type: functional, cell-based; in short: as §1
UMSCC23 [13] = test: Induction of apoptosis in human UMSCC23 cells assessed as increase in Bcl2 mRNA expression at antiproliferative IC50 over 36 hrs by RT-qPCR analysis; type: functional, cell-based; in short: as §1

For `C=CC1=C[C@@H]2[C@@H]3O[C@]4(CC[C@H](O4)[C@@H](C)C[C@@H](O)C3=O)C[C@H](O)C3=NCC[C@@]32CC1`, the permeability [1] was 54%, the Activity (UMSCC23 [2]) was “Active” and the Activity (HN12 [3]) was “Dose-dependent effect”. For the same compound, the IC50 [4] was 2.8 nM, the Activity (HN12 [5]) was “Active” and the Activity (UMSCC23 [6]) was “Active”. For the same compound, the Activity (HN12 [7]) was “Active”, the Activity (UMSCC23 [8]) was “Dose-dependent effect” and the IC50 (UMSCC23 [8]) was 3.2 nM. The Activity (UMSCC23 [9]) was “Active”, the Activity (HN12 [10]) was “Active” and the Activity (HN12 [11]) was “Active”. For the same compound, the Activity (HN12 [12]) was “Active” and the Activity (UMSCC23 [13]) was “Active”.

Compound `C[C@]12C=CC(=O)C=C1CC[C@@H]1[C@@H]2C(=O)C[C@@]2(C)[C@H]1CC[C@]2(O)C(=O)CO` [PREDNISONE] has a permeability [1] of 12%.

In the case of `C=CC1=C[C@@H]2[C@@H]3O[C@](O)(CC[C@H](O)[C@@H](C)C[C@@H](O)C3=O)CC(=O)C3=NCC[C@@]32CC1`, the permeability [1] is reported as 35%, the Activity (UMSCC23 [2]) is reported as “Active” and the IC50 [4] is reported as 116 nM. The Activity (HN12 [5]) was “Active”, the Activity (UMSCC23 [6]) was “Active” and the Activity (HN12 [7]) was “Active”. For the same compound, the IC50 (UMSCC23 [8]) was 229 nM, the Activity (UMSCC23 [9]) was “Active” and the Activity (HN12 [10]) was “Active”. For the same compound, the Activity (HN12 [11]) was “Active”, the Activity (HN12 [12]) was “Active” and the Activity (UMSCC23 [13]) was “Active”.
